Measurements taken from ChEMBL document CHEMBL1136007, “Synthesis, antifungal activity, and molecular modeling studies of new inverted oxime ethers of oxiconazole” (2002).
≈ marks a conversion by molar mass, not a printed value.

Legend:
Aspergillus fumigatus [1] = assay: microbe, parasite or virus in culture; assay type: functional
Candida albicans [2] = assay: microbe, parasite or virus in culture; assay type: functional
Nakaseomyces glabratus [3] = assay: In vitro antifungal activity against Candida glabrata 2375E; assay type: functional
Aspergillus flavus [4] = assay: (§1) In vitro antifungal activity against Aspergillus flavus CM74; assay type: functional
How it was run: (§2)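 Broth microdilution in RPMI-2% glucose following NCCLS M38-P. Conidia came from Sabouraud dextrose agar slants grown at 27 °C. They were harvested in saline with 0.1% Tween 80, gauze-filtered, counted by hemocytometer and stored at -70 °C. The final inoculum was ~10^4 conidia/mL, with 2-fold drug dilutions from 0.25 to 128 µg/mL. Plates were incubated at 35 °C and read by mirror once control growth was visible. MIC = lowest concentration with no visible growth.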

Aspergillus fumigatus [5] = assay: In vitro antifungal activity against Aspergillus fumigatus 48238E; assay type: functional
How it was run: as §2

Trichophyton rubrum [6] = assay: (§3) In vitro antifungal activity against Trichophyton rubrum CM1447; assay type: functional
Candida parapsilosis [7] = assay: microbe, parasite or virus in culture; assay type: functional; settings: Lodderomyces parapsilosis
Aspergillus flavus [8] = assay: as §1; assay type: functional; remark: listed apart in the source
Nakaseomyces glabratus [9] = assay: microbe, parasite or virus in culture; assay type: functional
Candida parapsilosis [10] = assay: In vitro antifungal activity against Candida parapsilosis 2372E; assay type: functional; settings: Lodderomyces parapsilosis
How it was run: (§4)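 Yeast broth microdilution per NCCLS M27-A, with 2-fold drug dilutions from 0.001 to 128 µg/mL. The inoculum was adjusted spectrophotometrically, giving a final ~10^4 cells/mL. Plates were incubated for 24 h at 35 °C, static and humid, then shaken and read visually and at 450 nm. MIC = lowest concentration preventing discernible growth (~90% reduction vs drug-free wells).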

Trichophyton benhamiae [11] = assay: (§5) In vitro antifungal activity against Trichophyton mentagrophytes CM84; assay type: functional, Arthroderma benhamiae
Candida albicans [12] = assay: In vitro antifungal activity against Candida albicans 4711E; assay type: functional
How it was run: as §4

Trichophyton rubrum [13] = assay: as §3; assay type: functional; remark: listed apart in the source
How it was run: as §2

Trichophyton benhamiae [14] = assay: as §5; assay type: functional, Arthroderma benhamiae; remark: listed apart in the source
How it was run: as §2

| Structure (SMILES) | MIC (Aspergillus fumigatus [1]) [µg/mL] | MIC (Candida albicans [2]) [µg/mL] | MFC (Nakaseomyces glabratus [3]) [µg/mL] | MFC (Aspergillus flavus [4]) [µg/mL] | MFC (Aspergillus fumigatus [5]) [µg/mL] | MIC (Trichophyton rubrum [6]) [µg/mL] | MIC (Candida parapsilosis [7]) [µg/mL] | MIC (Aspergillus flavus [8]) [µg/mL] | MIC (Nakaseomyces glabratus [9]) [µg/mL] | MFC (Candida parapsilosis [10]) [µg/mL] | MIC (Trichophyton benhamiae [11]) [µg/mL] | MFC (Candida albicans [12]) [µg/mL] | MFC (Trichophyton rubrum [13]) [µg/mL] | MFC (Trichophyton benhamiae [14]) [µg/mL] |
| --- | --- | --- | --- | --- | --- | --- | --- | --- | --- | --- | --- | --- | --- | --- |
| CC/C(=N\OC(Cn1ccnc1)c1ccc(Cl)cc1Cl)c1ccc(Cl)cc1Cl (stereo not given) | > 128 | 16 (≈ 35 µM) |  |  |  |  |  |  |  |  |  |  |  |  |
| CCC/C(=N\OC(Cn1ccnc1)c1ccc(Cl)cc1Cl)c1ccc(Cl)cc1Cl (stereo not given) | > 128 | > 128 |  |  |  |  |  |  |  |  |  |  |  |  |
| C/C(=N\OC(Cn1ccnc1)c1ccc(F)cc1F)c1ccc(F)cc1F (stereo not given) | 8 (≈ 21.2 µM) | 32 (≈ 84.8 µM) | 2 (≈ 5.3 µM) | 16 (≈ 42.4 µM) | 16 (≈ 42.4 µM) | 8 (≈ 21.2 µM) | 2 (≈ 5.3 µM) | 16 (≈ 42.4 µM) | 0.03 (≈ 0.0795 µM) | 32 (≈ 84.8 µM) | 1 (≈ 2.65 µM) | 32 (≈ 84.8 µM) | 16 (≈ 42.4 µM) | 4 (≈ 10.6 µM) |
| Cl.Fc1ccc(C(Cn2ccnc2)O/N=C/c2c(F)cccc2F)c(F)c1 (stereo not given) | 32 | 32 |  |  |  |  |  |  |  |  |  |  |  |  |
| Clc1ccc(CO/N=C(\Cn2ccnc2)c2ccc(Cl)cc2Cl)c(Cl)c1 [OXICONAZOLE] | 2 (≈ 4.66 µM) | 0.03 (≈ 0.0699 µM) | 0.25 (≈ 0.583 µM) | 2 (≈ 4.66 µM) | 2 (≈ 4.66 µM) | 2 (≈ 4.66 µM) | 0.008 (≈ 0.0186 µM) | 2 (≈ 4.66 µM) | 0.01 (≈ 0.0233 µM) | 4 (≈ 9.32 µM) | 2 (≈ 4.66 µM) | 64 (≈ 149 µM) | 2 (≈ 4.66 µM) | 4 (≈ 9.32 µM) |
| C/C(=N\OC(Cn1ccnc1)c1ccc(Cl)cc1Cl)c1ccc(OCCN2CCOCC2)cc1 (stereo not given) | 32 (≈ 63.6 µM) | 1 (≈ 1.99 µM) | 8 (≈ 15.9 µM) | 32 (≈ 63.6 µM) | 32 (≈ 63.6 µM) | 2 (≈ 3.97 µM) | 0.004 (≈ 0.00795 µM) | 32 (≈ 63.6 µM) | 0.06 (≈ 0.119 µM) | 8 (≈ 15.9 µM) | 4 (≈ 7.95 µM) | 8 (≈ 15.9 µM) | 16 (≈ 31.8 µM) | 8 (≈ 15.9 µM) |
| Cl.Clc1ccc(/C=N/OC(Cn2ccnc2)c2ccc(Cl)cc2Cl)c(Cl)c1 (stereo not given) | 64 | > 128 |  |  |  |  |  |  |  |  |  |  |  |  |
| C/C(=N\OC(Cn1ccnc1)c1ccc(F)cc1F)c1ccc(F)cc1 (stereo not given) | 16 (≈ 44.5 µM) | 64 (≈ 178 µM) |  |  |  |  |  |  |  |  |  |  |  |  |
| C/C(=N\OC(Cn1ccnc1)c1ccc(Cl)cc1Cl)c1ccc(Cl)cc1Cl (stereo not given) | 8 (≈ 18.1 µM) | 4 (≈ 9.03 µM) | 2 (≈ 4.51 µM) | 32 (≈ 72.2 µM) | 8 (≈ 18.1 µM) | 8 (≈ 18.1 µM) | 1 (≈ 2.26 µM) | 32 (≈ 72.2 µM) | 0.5 (≈ 1.13 µM) | 16 (≈ 36.1 µM) | 8 (≈ 18.1 µM) | 8 (≈ 18.1 µM) | 8 (≈ 18.1 µM) | 8 (≈ 18.1 µM) |
| Cl.Fc1ccc(/C=N/OC(Cn2ccnc2)c2ccc(F)cc2F)c(F)c1 (stereo not given) | 16 | 16 |  |  |  |  |  |  |  |  |  |  |  |  |
| Clc1ccc(C(Cn2ccnc2)O/N=C/c2ccc(OCCN3CCOCC3)cc2)c(Cl)c1 (stereo not given) | 2 (≈ 4.09 µM) | 2 (≈ 4.09 µM) | 8 (≈ 16.3 µM) | 8 (≈ 16.3 µM) | 2 (≈ 4.09 µM) | 2 (≈ 4.09 µM) | 0.25 (≈ 0.511 µM) | 8 (≈ 16.3 µM) | 1 (≈ 2.04 µM) | 16 (≈ 32.7 µM) | 4 (≈ 8.17 µM) | 8 (≈ 16.3 µM) | 16 (≈ 32.7 µM) | 8 (≈ 16.3 µM) |
| Fc1ccc(C(Cn2ccnc2)O/N=C/c2ccc(OCCN3CCOCC3)cc2)c(F)c1 (stereo not given) | 64 (≈ 140 µM) | 64 (≈ 140 µM) | 8 (≈ 17.5 µM) | 64 (≈ 140 µM) | 64 (≈ 140 µM) | 8 (≈ 17.5 µM) | 0.25 (≈ 0.548 µM) | 64 (≈ 140 µM) | 2 (≈ 4.38 µM) | 4 (≈ 8.76 µM) | > 128 | 64 (≈ 140 µM) | 16 (≈ 35 µM) | > 128 |
| OC(Cn1cncn1)(Cn1cncn1)c1ccc(F)cc1F [FLUCONAZOLE] | > 128 | 0.12 (≈ 0.392 µM) | > 128 | > 128 | > 128 | 0.5 (≈ 1.63 µM) | 0.5 (≈ 1.63 µM) | > 128 | 2 (≈ 6.53 µM) | > 128 | 0.5 (≈ 1.63 µM) | > 128 | > 128 | > 128 |
| C/C(=N\OC(Cn1ccnc1)c1ccc(F)cc1F)c1c(F)cccc1F (stereo not given) | 16 (≈ 42.4 µM) | 32 (≈ 84.8 µM) | 1 (≈ 2.65 µM) | 64 (≈ 170 µM) | 32 (≈ 84.8 µM) | 4 (≈ 10.6 µM) | 0.25 (≈ 0.663 µM) | 32 (≈ 84.8 µM) | 0.03 (≈ 0.0795 µM) | 16 (≈ 42.4 µM) | 2 (≈ 5.3 µM) | 32 (≈ 84.8 µM) | 8 (≈ 21.2 µM) | 2 (≈ 5.3 µM) |
| C/C(=N\OC(Cn1ccnc1)c1ccc(F)cc1F)c1ccc(OCCN2CCOCC2)cc1 (stereo not given) | 16 (≈ 34 µM) | 8 (≈ 17 µM) | 4 (≈ 8.5 µM) | 32 (≈ 68 µM) | 16 (≈ 34 µM) | 4 (≈ 8.5 µM) | 0.03 (≈ 0.0638 µM) | 16 (≈ 34 µM) | 0.25 (≈ 0.531 µM) | 2 (≈ 4.25 µM) | 2 (≈ 4.25 µM) | 32 (≈ 68 µM) | 4 (≈ 8.5 µM) | 4 (≈ 8.5 µM) |
| C/C(=N\OC(Cn1ccnc1)c1ccc(F)cc1F)c1cc(F)ccc1F (stereo not given) | 4 (≈ 10.6 µM) | 8 (≈ 21.2 µM) | 1 (≈ 2.65 µM) | 8 (≈ 21.2 µM) | 4 (≈ 10.6 µM) | 1 (≈ 2.65 µM) | 2 (≈ 5.3 µM) | 8 (≈ 21.2 µM) | 0.03 (≈ 0.0795 µM) | 64 (≈ 170 µM) | 0.25 (≈ 0.663 µM) | 32 (≈ 84.8 µM) | 16 (≈ 42.4 µM) | 2 (≈ 5.3 µM) |
| C/C(=N\OC(Cn1ccnc1)c1ccc(F)cc1F)c1ccccc1F.Cl (stereo not given) | 16 | 32 |  |  |  |  |  |  |  |  |  |  |  |  |
| Fc1ccc(/C(Cn2ccnc2)=N/OC(Cn2ccnc2)c2ccc(F)cc2F)c(F)c1 (stereo not given) | > 128 | 2 (≈ 4.51 µM) | 16 (≈ 36.1 µM) | > 128 | > 128 | 64 (≈ 144 µM) | 8 (≈ 18 µM) | > 128 | 4 (≈ 9.02 µM) | 128 (≈ 289 µM) | 64 (≈ 144 µM) | > 128 | 64 (≈ 144 µM) | > 128 |
| Clc1ccc(/C(Cn2ccnc2)=N/OC(Cn2ccnc2)c2ccc(Cl)cc2Cl)c(Cl)c1 (stereo not given) | 128 (≈ 251 µM) | 32 (≈ 62.8 µM) |  |  |  |  |  |  |  |  |  |  |  |  |
